Assay outcomes deposited in PubChem by several laboratories.
Compounds with a hit are over-represented: about 12% of the library has one in this group of screens.
ROMK primary: human ROMK K+ channel modulation, primary screen; Tet-inducible ROMK, thallium flux fluorescence; actives lie on both sides; B-score at 10 µM; 130,000 compounds, 2% hits;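 active means signal ratio slope over the read window, or its plate-corrected B-score, at least 3 SD from the plate mean, either direction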;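 further: B-score of the F/F0 ratio slope over 7 to 12 s after thallium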
Target sequence (P48048 whole entry, looked up): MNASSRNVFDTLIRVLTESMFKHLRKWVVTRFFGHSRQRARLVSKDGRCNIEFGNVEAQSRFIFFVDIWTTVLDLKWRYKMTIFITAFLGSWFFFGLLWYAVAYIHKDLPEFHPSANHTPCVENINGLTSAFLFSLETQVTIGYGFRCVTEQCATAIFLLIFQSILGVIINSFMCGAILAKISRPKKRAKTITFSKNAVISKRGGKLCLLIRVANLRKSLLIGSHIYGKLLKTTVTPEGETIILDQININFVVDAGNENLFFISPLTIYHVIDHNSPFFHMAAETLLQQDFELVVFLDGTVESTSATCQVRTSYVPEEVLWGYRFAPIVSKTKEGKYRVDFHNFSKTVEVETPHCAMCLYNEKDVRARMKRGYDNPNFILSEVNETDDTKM
WT yeast gro inh: growth inhibition of WT yeast, mitochondrial fusion screen; 190,000 compounds, 2.1% hits; inhibition, % at 10 µM; mitochondrial fusion phenotypic screen, WT strain; in the data active means inhibition above about 58%; tested in S. cerevisiae
KCC2 mod: modulates chloride dependent transport by human KCC2; Q9H2X9; 190,000 compounds, 2.2% hits; KCC2 cells, thallium flux FluoZin-2 fluorescence; AID 1456; B-score of Tl+ flux slope (higher = more flux/activation; lower = inhibition) at 10 µM;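 active means thallium flux slope and its plate-corrected score both differing from the plate sample mean at a set confidence after two filtering rounds, in either direction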;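 further: slope of fluorescence scaled to starting intensity during 10 to 20 s after thallium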
L major viab: inhibitors of Leishmania major promastigote growth. Leishmania major promastigotes, resazurin fluorescence viability. inhibition, % at 10 µM. 200,000 compounds, 9% hits. AID 1063; in the data active means inhibition above about 50%;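 further: promastigotes grown with compound for 44 hours at 28 °C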
Diaph act CS: activates diaphorase or chemically reduces, flagging diaphorase assay artifacts | Diaphorase/resazurin coupled assay, resorufin fluorescence, 16 min; active compounds read high; 1 = vehicle wells, 0 = NADH-free wells | activation factor at 20 µM | 190,000 compounds, 0.005% hits;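 active means diaphorase activity raised at least twofold by the compound at 20 µM; inactive means activation factor below 2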
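Measured by – red resorufin fluorescence at 544/590 nm excitation/emission · Test system – Clostridium kluyveri diaphorase, purified enzyme · Incubation – reaction time 16 min, room temperature · Buffer or medium – 50 mM HEPES pH 7.4 with 4.542 mM MgCl2, 0.005% Tween 20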
Diaph inh CS: diaphorase inhibition or chemical oxidation counter-screen; diaphorase resazurin-to-resorufin fluorescence, NADH, 16 min; bacterial (C. kluyveri) enzyme, not human; inhibition, % at 20 µM; 190,000 compounds, 0.69% hits; AID 1217;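 active means primary screen inhibition at 20 µM above a set limit, cut at about 50% in these data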;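 further: plate controls were DMSO with full reaction for no effect and wells lacking NADH for full effect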
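System: Diaphorase enzyme from Clostridium kluyveri | Amount: Enzyme working solution with 0.14 U/mL diaphorase | Benchmarks: No-NADH positive control and DMSO neutral control | Signal: Fluorescence of resorufin formed from resazurin, Ex 544/Em 590 nm | Schedule: 16-min room-temperature incubation before reading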
* hit, by the source's call.

How did Cc1nn(Cc2c(F)c(F)c(F)c(F)c2F)c(C)c1NC(=O)c1ccc(COc2ccc(F)cc2)o1 do in these assays?
ROMK primary: -0.67; WT yeast gro inh: 15; KCC2 mod: -1.5; L major viab: 8; Diaph act CS: 0.8; Diaph inh CS: 17

What do the screens show for `O=C(COc1cccnc1[N+](=O)[O-])NCc1ccco1`?
ROMK primary: -0.29; WT yeast gro inh: -15; KCC2 mod: 0.85; L major viab: -2; Diaph act CS: 1; Diaph inh CS: 3

What do the screens show for `O=C(c1c(F)c(F)c(F)c(F)c1F)N(Cc1ccccc1)Cc1ccccc1`?
WT yeast gro inh: 66*; KCC2 mod: -0.1; L major viab: 8; Diaph act CS: 0.9; Diaph inh CS: 14

Results for CC(C)=CC(=O)Nc1nnc(C(C)C)s1 ?
WT yeast gro inh: -17; KCC2 mod: -0.032; L major viab: -4; Diaph act CS: 0.9; Diaph inh CS: 10

What do the screens show for `NC(CO)C(=O)NNCc1ccc(O)c(O)c1O` (stereo not given)?
WT yeast gro inh: -1; KCC2 mod: 0.44; L major viab: -9; Diaph act CS: 0.3; Diaph inh CS: 74*

Results for O=C(CSc1nnc(Cc2cccs2)n1C1CCCCC1)N1CCCc2ccccc21 ?
WT yeast gro inh: 6; KCC2 mod: -0.61; L major viab: 95*; Diaph act CS: 0.9; Diaph inh CS: 5

How did CCCN(CCC)S(=O)(=O)c1ccc(NC(=O)c2cc(C(=O)OC)cc([N+](=O)[O-])c2)cc1 do in these assays?
ROMK primary: 0.54; WT yeast gro inh: 39; KCC2 mod: 0.33; L major viab: 17; Diaph act CS: 0.7; Diaph inh CS: 26

What do the screens show for `C=CCNC(=O)c1ccccc1NC(=O)Cc1ccccc1[N+](=O)[O-]`?
WT yeast gro inh: 7; KCC2 mod: 0.11; L major viab: -3; Diaph act CS: 0.9; Diaph inh CS: 15

What do the screens show for `COCCN1CSC(=S)N(Cc2ccco2)C1`?
WT yeast gro inh: 6; KCC2 mod: -0.08; L major viab: 85*; Diaph act CS: 0.8; Diaph inh CS: 23

What do the screens show for `CC(=O)Oc1ccc2c(c1)O/C(=C\c1ccncc1)C2=O`?
KCC2 mod: inactive

Results for Cc1ccc(C(=O)c2cc(C)sc2NC(=O)CN2CCN(C(=O)c3ccco3)CC2)cc1 ?
WT yeast gro inh: 79*; L major viab: 50*; Diaph act CS: 0.6; Diaph inh CS: 36

What do the screens show for `CCOC(=O)c1ccc(NS(=O)(=O)c2cnc[nH]2)cc1`?
WT yeast gro inh: 0; KCC2 mod: 0.0092; L major viab: -7; Diaph act CS: 0.9; Diaph inh CS: 9

How did CC(=O)N1CCC(O)(c2cccc(C(F)(F)F)c2)CC1 do in these assays?
WT yeast gro inh: 96*; KCC2 mod: 0.005; L major viab: -5; Diaph act CS: 0.9; Diaph inh CS: 12

Results for COc1ccc(CN2CCC(N3CCC(C(=O)N4CCOCC4)CC3)CC2)c(F)c1 ?
ROMK primary: 0.64; WT yeast gro inh: 10; KCC2 mod: 0.28; L major viab: 78*; Diaph act CS: 1.1; Diaph inh CS: -12

Results for Cc1scc(C(=O)O)c1-c1c(C(=O)O)csc1C ?
WT yeast gro inh: 5; KCC2 mod: 0.5; L major viab: 47; Diaph act CS: 0.9; Diaph inh CS: 11

What do the screens show for `Cn1c(=O)c2c(ncn2CC(COCc2ccc(Cl)cc2)OCc2ccc(Cl)cc2)n(C)c1=O` (stereo not given)?
WT yeast gro inh: 21; KCC2 mod: -2.8; L major viab: 100*; Diaph act CS: 0.8; Diaph inh CS: 22

What do the screens show for `CCOC(=O)CSc1ccc2ccccc2n1`?
ROMK primary: -0.15; WT yeast gro inh: -4; KCC2 mod: -0.97; L major viab: 2; Diaph act CS: 0.9; Diaph inh CS: 12

Results for O=C(O)CCC(=O)NNC(=O)c1cccc(Br)c1 ?
ROMK primary: 0.35; WT yeast gro inh: -16; KCC2 mod: -0.022; L major viab: 60*; Diaph act CS: 0.8; Diaph inh CS: 18

What do the screens show for `Cc1cc(C(C#N)c2ccccc2F)n2ncnc2n1` (stereo not given)?
ROMK primary: 0.43; WT yeast gro inh: 4; KCC2 mod: -0.95; L major viab: -8; Diaph act CS: 1; Diaph inh CS: 2

Results for O=C(N/N=C/c1ccccc1O)C1(O)c2ccccc2-c2ccccc21 ?
ROMK primary: -1.1; WT yeast gro inh: 3; KCC2 mod: 0.31; L major viab: 10; Diaph act CS: 1; Diaph inh CS: 1

What do the screens show for `Cc1nn(-c2ccccc2)c(N)c1C(O)(CC(=O)C(F)(F)F)C(F)(F)F` (stereo not given)?
ROMK primary: -0.38; WT yeast gro inh: 10; KCC2 mod: 2.2; L major viab: -6; Diaph act CS: 0.9; Diaph inh CS: 6

What do the screens show for `CCOC(=O)c1ccc(NC(=O)CC2S/C(=N/N=C/c3c[nH]c4ccccc34)NC2=O)cc1` (stereo not given)?
ROMK primary: 0.59; WT yeast gro inh: 10; KCC2 mod: -0.99; L major viab: 62*; Diaph act CS: 0.8; Diaph inh CS: 18

How did CCN(CC)CCN1C(=O)c2ccccc2NC1c1ccc(F)cc1 (stereo not given) do in these assays?
WT yeast gro inh: 12; KCC2 mod: 0.39; L major viab: 7; Diaph act CS: 0.9; Diaph inh CS: 11

What do the screens show for `Clc1ccc(C[n+]2cc(-c3ccccc3)n3c2CCC3)cc1Cl`?
WT yeast gro inh: 1; KCC2 mod: 1.3; L major viab: 99*; Diaph act CS: 0.9; Diaph inh CS: 14

What do the screens show for `CN(Cc1ccccc1)CC(O)COc1ccc(CNCCCOc2cccnc2)cc1` (stereo not given)?
WT yeast gro inh: 1; KCC2 mod: 0.11; L major viab: 91*; Diaph act CS: 1.3; Diaph inh CS: -31

Results for COc1ccc(/C=N\NC(=S)SCN2C(=O)C3CCC(C)(C2=O)C3(C)C)cc1 (stereo not given) ?
WT yeast gro inh: 51; KCC2 mod: 14*; L major viab: 5
